Compound activity deposited in PubChem by several laboratories.
Sampled rows, rich in hits. Any-hit rate of the full collection: about 1.3%.
DDE Tn6 FP inh – DD(E)-Tn6 binding inhibition, primary FP screen; 370,000 compounds, 0.21% hits; P02675; inhibition, % at 8.3 µM; Fibrin DD(E) TRITC-Tn6 fluorescence polarization displacement;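 active = inhibition above a per-campaign cutoff: mean of compounds within control limits plus 3 SD, cut at about 15% in these data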
Target sequence (P02675 whole entry, looked up): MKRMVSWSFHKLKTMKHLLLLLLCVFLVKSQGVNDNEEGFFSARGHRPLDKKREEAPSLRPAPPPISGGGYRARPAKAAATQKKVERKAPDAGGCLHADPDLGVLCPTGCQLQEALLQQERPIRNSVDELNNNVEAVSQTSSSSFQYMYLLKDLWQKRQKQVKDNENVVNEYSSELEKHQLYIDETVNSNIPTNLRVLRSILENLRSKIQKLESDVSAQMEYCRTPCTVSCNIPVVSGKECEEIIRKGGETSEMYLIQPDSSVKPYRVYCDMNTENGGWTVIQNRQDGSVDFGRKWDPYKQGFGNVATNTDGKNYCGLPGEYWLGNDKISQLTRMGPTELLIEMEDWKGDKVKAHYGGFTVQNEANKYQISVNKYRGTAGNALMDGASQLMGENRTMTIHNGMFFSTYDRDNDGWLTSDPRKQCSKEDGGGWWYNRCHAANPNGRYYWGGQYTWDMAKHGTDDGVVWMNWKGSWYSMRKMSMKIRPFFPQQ
CendR NRP1 mod – modulators of CendR peptide binding to human neuropilin-1 | FAM-RPARPAR peptide binding to NRP-1, fluorescence polarization | O14786 | 360,000 compounds, 0.85% hits | inhibition, % at 25 µM | AID 602438;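 active = inhibition or corrected inhibition above about 18%, plus a signal ratio from 0.5 to 1.5, limit read from the data, passing the limit was not always enough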
DDE Tn7 FP inh – inhibitors of Tn7 peptide binding to human fibrin DD(E) | FP displacement of FITC-Tn7 peptide from fibrin DD(E); 0% = median of compound wells per plate | inhibition, % at 8.3 µM | 370,000 compounds, 0.13% hits | AID 720508 | P02675;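 active = inhibition above the mean of compounds falling within the control limits plus 3 SD of them, cut at about 14% in these data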
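assay system = human clot-derived fibrin DD(E) complex | quantity = Fibrin-DD(E) at 2 µM final | timing = 10 min preincubation, 3 h with tracer, room temperature | signal = fluorescence polarization | measure = percent inhibition | benchmarks = high control wells with 10 µM unlabelled Aha-Tn7 peptide (full inhibition) | replicates = singlicate testing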
aDG glyco act – alpha-DG glycosylation activation | Pro5-aDG cells, alpha-DG glycosylation AlphaScreen (IIH6); 0% Pro5, 100% B10-LARGE cell signal | activation, % at 10 µM | 360,000 compounds, 0.22% hits | AID 624168;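 active = activation of at least 8% versus controls, or a plate z-score of at least 8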;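 also: Pro5 are CHO cells carrying HIG-tagged alpha-DG that lacks glycosylation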
A number is an active result; - = inactive; . = not tested or not shown.

SMILES	DDE Tn6 FP inh	CendR NRP1 mod	DDE Tn7 FP inh	aDG glyco act
COC(=O)c1ccc(N/C=C\C(=O)c2ccc3c(c2)OCO3)cc1	-	22	-	-
COc1ccc(-c2cc(C(=O)NN=Cc3ccccc3[N+](=O)[O-])[nH]n2)cc1	-	.	-	.
Cc1nc2c(-c3ccc(Cl)cc3)c(C)[nH]n2c(=O)c1Cc1ccccc1	-	-	-	12
CCN(CC)S(=O)(=O)c1cccc(-c2nnc(SCC(N)=O)n2C)c1	-	-	-	-
O=C(Cn1nnc(-c2ccncc2)n1)Nc1ccc(Oc2ccccc2)cc1	-	.	-	.
CCCCn1nnnc1C(c1cc2ccccc2o1)N1CCN(c2c(C)cccc2C)CC1 (configuration not stated)	-	26	-	-
COC(=O)c1cc2c(c3c4cc(F)ccc4n(S(=O)(=O)c4ccccc4)c13)C(=O)N(Cc1ccco1)C2	-	.	-	.
Cc1ccccc1N1CCN(C2CCCN(C(=O)CCN3CCCCO3)C2)CC1 (configuration not stated)	-	26	-	-
COc1ccc(S(=O)(=O)N2CCN(CC(=O)NC(C)c3cccs3)CC2)cc1 (configuration not stated)	-	-	-	-
Cc1ccc(NC(=O)c2cc(Cl)ccc2[N+](=O)[O-])cc1C	-	-	-	-
COc1cc(S(=O)(=O)NC2CCCCC2)ccc1F	-	-	-	-
CC1CCN(c2nc(-c3cccnc3)nc3scc(-c4ccccc4)c23)CC1	-	-	-	-
O=C(CCCOc1ccc(Cl)cc1Cl)N1CCc2ccccc2C1	-	29	-	-
Cc1ccc(S(=O)(=O)/N=S(/C)c2ccccc2)cc1 (configuration not stated)	-	31.6	-	-
O=C(Cc1ccccc1F)Nc1cc(S(=O)(=O)N2CCCCC2)ccc1N1CCOCC1	-	-	-	-
O=C1c2cccc3c([N+](=O)[O-])ccc(c23)C(=O)N1CCc1ccccn1	-	-	-	-
CCCC(=O)NCCCCNC(=O)CCC	-	-	-	-
CCOc1cc(-c2ccc(N)c(OCC)c2)ccc1N	-	43.3	-	-
CCCCN(Cc1ccccc1)c1ncnc2nc[nH]c12	.	-	.	-
COC(=O)[C@]12C[C@H](CC(=O)NCc3cccc(C(F)(F)F)c3)C(=O)N(Cc3ccco3)C1=C[C@H](COCc1ccccc1)O[C@@H]2C	-	.	-	.
COc1ccc(F)cc1-c1cc(C(=O)NCc2cccc(C(F)(F)F)c2)[nH]n1	-	18.0	-	-
CN(C(=O)c1cccc(NC(=O)Cc2cccc(NC(=O)C3CCCN(C(=O)C4CCC4)C3)c2)c1)C1CCC1 (configuration not stated)	-	-	-	-
COCCn1c(COc2cccc(OC)c2)nnc1SCC(=O)NC1CCCC1	-	-	-	-
O=C(NCC(F)(F)F)[C@H]1O[C@@H](n2ccc(=O)[nH]c2=O)[C@H](O)[C@@H]1O	-	-	-	-
COc1ccc(-c2cc(N3CCN(CCO)CC3)n3nccc3n2)cc1	-	-	-	-
SMILES	DDE Tn6 FP inh	CendR NRP1 mod	DDE Tn7 FP inh	aDG glyco act
Cc1ccc(O)c(CNCCNCc2cc(C)ccc2O)c1	-	25	-	-
O=C(c1ccc(Cl)c(S(=O)(=O)N2CCCC2)c1)N1CCN(c2ccccc2)CC1	-	36.9	-	-
O=C(NN=Cc1ccccc1O)C(=O)Nc1ccc(F)cc1	-	.	-	.
CC(=O)Cc1nsc(NC(=O)c2cn(-c3ccccc3)nc2-c2ccc(Br)cc2)n1	-	32.4	-	-
Cc1ccc2c(c1)[C@H]1[C@H](CO2)[C@H](c2ccccc2)[C@]2(C)C(=O)N(C)CC(=O)N12	-	-	-	-
Cc1c(C(=O)N(C)Cc2ccccc2)oc2ccc(S(=O)(=O)N3CCCC3)cc12	-	25	-	-
COc1ccc(NC(=O)CNC(=O)Cn2c(C)cc3ccccc3c2=O)cc1OC	-	-	-	-
N/C(=N\OC(=O)c1ccc(Cl)cc1Cl)c1ccc(Cl)cc1	-	30.5	-	-
NC(=O)N1c2ccccc2C=Cc2ccccc21	-	-	-	-
CN(C)CCCN1C(=O)c2cccc3c([N+](=O)[O-])ccc(c23)C1=O	-	28.6	-	-
CC(=O)c1ccc(S(=O)(=O)Oc2ccc(-c3ccc(C(=O)O)cc3)cc2)cc1	-	26	-	-
COc1ccc(CNC(=O)Cn2ccc(N)nc2=O)cc1	-	32.3	-	-
Cc1ccc(NC(=O)CN2C(=O)NC(C)(c3ccc4c(c3)OCO4)C2=O)cc1 (configuration not stated)	-	-	-	-
CCc1ccccc1NC(=O)c1cccc(N2C(=O)C3C4CCC(C4)C3C2=O)c1 (configuration not stated)	-	-	-	-
O=C(NCCCC1CCCC1)C1CCC(=O)N(Cc2cccc(F)c2)C1 (configuration not stated)	-	-	-	-
CN(C(=O)Cn1c(=O)oc2ccccc21)C1CCCCC1	-	20.0	-	-
O=P(c1ccccc1)(c1ccccc1)c1ccccc1C(Br)Br	-	27.9	-	-
COC(=O)c1cc2c(c3c4cc(OC)ccc4n(S(=O)(=O)c4cccc(C)c4)c13)C(=O)N(C)C2	-	.	-	.
CC1(C)CCCN(C(=O)c2ccc3c(c2NCCO)C(=O)c2ccccc2C3=O)C1	-	28	-	-
O=C(NCCCc1ccccc1)OC1CC2CC1[C@H]1CCCCN1C2 (some centres not stated)	-	.	-	.
Cc1cccc2cc(C#N)c(SCc3nnc(-c4ccccc4[N+](=O)[O-])o3)nc12	-	32	-	-
CC(C)(C)OC(=O)[C@H](Cc1ccccc1)NC(=O)c1[nH]cnc1C(=O)Nc1cccc(Cl)c1	-	23.3	-	-
COCCCNS(=O)(=O)c1ccc2c3c(cccc13)C(=O)S2	-	29.2	-	-
Cc1cnc(NC(=O)C(C)N2C(=O)C3CC=CCC3C2=O)s1 (configuration not stated)	-	-	-	-
O=C(CSc1nncs1)NNC(=O)c1ccccc1Br	-	20.2	-	-
CCCOc1ccc(OCC(=O)c2[nH]c(C)c(C(C)=O)c2C)cc1	.	41	.	-
Cc1ccc(C(=O)O)cc1NC(=O)Nc1cccc2ccccc12	-	22	-	-
COc1ccccc1NS(=O)(=O)c1cc(NC(=O)c2ccc(Cl)nc2)ccc1Cl	-	-	-	-
COC(=O)[C@]12C[C@H](CC(=O)N3CCN(C(=O)C4CC4)CC3)C(=O)N(Cc3ccccc3)C1=C[C@H](C1CCCC1)O[C@@H]2C	-	.	-	.
COCCNC(=O)c1cc(-c2ccccc2)nn1CC1CC(c2cccc([N+](=O)[O-])c2)=NO1 (configuration not stated)	-	31.2	-	-
